# The source made the active and inactive calls. No cut-off for these calls is given here.
# Key:
# [1] = tested on: Staphylococcus epidermidis; assay: Antibacterial activity against Staphylococcus epidermidis MTCC 435 assessed as inhibition of bacterial growth at 50 uM measured after 48 hrs by agar well diffusion method; format: functional; conditions: read-out: IZ
# Enterococcus faecalis = assay: Antibacterial activity against Enterococcus faecalis MTCC 439 assessed as inhibition of bacterial growth at 50 uM measured after 48 hrs by agar well diffusion method; format: functional; conditions: read-out: IZ
# Escherichia coli = assay: Antibacterial activity against clinically isolated Escherichia coli RBRJ013 assessed as inhibition of bacterial growth at 50 uM measured after 48 hrs by agar well diffusion method; format: functional; conditions: read-out: IZ
# Enterobacter cloacae = assay: Antibacterial activity against clinically isolated Enterobacter cloacae RBRJ017 assessed as inhibition of bacterial growth at 50 uM measured after 48 hrs by agar well diffusion method; format: functional; conditions: read-out: IZ
# Staphylococcus aureus [2] = assay: Antibacterial activity against clinically isolated Staphylococcus aureus RBRJ010 assessed as inhibition of bacterial growth measured after 48 hrs by broth microdilution method; format: functional
# [3] = tested on: Staphylococcus epidermidis; assay: Antibacterial activity against Staphylococcus epidermidis MTCC 435 assessed as inhibition of bacterial growth measured after 48 hrs by broth microdilution method; format: functional
# Staphylococcus aureus [4] = assay: Antibacterial activity against clinically isolated Methicillin-resistant Staphylococcus aureus assessed as inhibition of bacterial growth measured after 48 hrs by broth microdilution method; format: functional
# Staphylococcus aureus [5] = assay: Antibacterial activity against Methicillin-resistant Staphylococcus aureus ATCC 33591 assessed as inhibition of bacterial growth measured after 48 hrs by broth microdilution method; format: functional
# Staphylococcus aureus [6] = assay: Bactericidal activity against Staphylococcus aureus MTCC 740 assessed as inhibition of bacterial growth measured after 48 hrs by agar plate method; format: functional
# Procedure, shortened: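 MBC: aliquots from microdilution wells without colour change subcultured on drug-free Mueller Hinton agar, 48 h at 37 °C aerobically. MBC is the lowest concentration with no visible growth. Triplicate.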
# [7] = tested on: Staphylococcus epidermidis; assay: Bactericidal activity against Staphylococcus epidermidis MTCC 435 assessed as inhibition of bacterial growth measured after 48 hrs by agar plate method; format: functional
# Procedure, shortened: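 MBC: 10 μL from wells showing no INT colour change after broth microdilution subcultured on drug-free Mueller Hinton agar, 48 h at 37 °C aerobically; lowest concentration with no visible growth taken as MBC (μM). Triplicate.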
# Staphylococcus aureus [8] = assay: Anti-biofilm activity against Methicillin-resistant Staphylococcus aureus assessed as biofilm volume/area at 1/2XMIC measured after 48 hrs by crystal violet staining based phase contrast microscopy (reference value: 18.37 +/-1.14 um3/um2); format: functional
# Staphylococcus aureus [9] = assay: Anti-biofilm activity against Methicillin-resistant Staphylococcus aureus assessed as biofilm volume/area at 1XMIC measured after 48 hrs by crystal violet staining based phase contrast microscopy (reference value: 18.37 +/-1.14 um3/um2); format: functional
# Staphylococcus aureus [10] = assay: Anti-biofilm activity against Methicillin-resistant Staphylococcus aureus assessed as biofilm substrate coverage at 1/2XMIC measured after 48 hrs by crystal violet staining based phase contrast microscopy (reference value: 81.43+/-3.57%); format: functional
# Staphylococcus aureus [11] = assay: Anti-biofilm activity against Methicillin-resistant Staphylococcus aureus assessed as biofilm substrate coverage at 1XMIC measured after 48 hrs by crystal violet staining based phase contrast microscopy (reference value: 81.43+/-3.57%); format: functional
# Staphylococcus aureus [12] = assay: Anti-biofilm activity against Methicillin-resistant Staphylococcus aureus assessed as biofilm substrate coverage at 2XMIC measured after 48 hrs by crystal violet staining based phase contrast microscopy (reference value: 81.43+/-3.57%); format: functional
# Staphylococcus aureus [13] = assay: Anti-biofilm activity against Methicillin-resistant Staphylococcus aureus assessed as reduction in integrated density of biofilms at 1/2 to 2XMIC measured after 48 hrs by Syto-9 staining based fluorescence microscopy; format: functional, organism-based
# Procedure, shortened: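 After PBS washes, stained with SYTO-9 ([…]) 15 min at 25 °C and imaged by fluorescence microscopy (excitation 480 nm). Integrated density quantified from images. Triplicate, mean ± SD.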
# [14] = biological target: T1, 4,4'-diapophytoene synthase (Staphylococcus aureus) (UniProt A9JQL9); assay: Inhibition of CrtM in Methicillin-resistant Staphylococcus aureus assessed as inhibition of staphyloxanthin production at 1/4 to 1/16XMIC measured after 48 hrs
# T1 sequence (whole entry): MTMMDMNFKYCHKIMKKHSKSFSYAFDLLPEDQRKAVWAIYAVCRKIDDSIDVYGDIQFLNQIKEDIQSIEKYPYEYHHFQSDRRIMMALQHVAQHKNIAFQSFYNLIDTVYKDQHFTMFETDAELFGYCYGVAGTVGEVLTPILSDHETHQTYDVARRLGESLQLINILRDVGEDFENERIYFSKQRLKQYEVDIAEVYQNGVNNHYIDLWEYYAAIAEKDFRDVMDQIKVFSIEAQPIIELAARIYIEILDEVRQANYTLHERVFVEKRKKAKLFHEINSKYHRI
# [15] = biological target: T1, 4,4'-diapophytoene synthase (Staphylococcus aureus); assay: Inhibition of CrtM in Methicillin-resistant Staphylococcus aureus assessed as inhibition of staphyloxanthin production by measuring reduction in 4,4'-diaponeurosporene level at 1/4XMIC measured after 24 hrs by spectroscopic analysis
# Procedure, shortened: (§1)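 Cells pelleted, PBS-washed, extracted overnight in methanol at 37 °C. Supernatant absorbance read at 462 nm (staphyloxanthin), 286 nm (4,4′-diapophytoene), 435 nm (4,4′-diaponeurosporene) or 455 nm (4,4′-diaponeurosporenic acid). % inhibition = (control − treated)/control × 100.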
# [16] = biological target: T1, 4,4'-diapophytoene synthase (Staphylococcus aureus); assay: Inhibition of CrtM in Methicillin-resistant Staphylococcus aureus assessed as inhibition of staphyloxanthin production by measuring reduction in 4,4'-diaponeurosporenic acid level at 1/4XMIC measured after 24 hrs by spectroscopic analysis; procedure, shortened: as §1
# [17] = Toxicity against Galleria mellonella assessed as visible injury at 20 mg/kg measured every 12 hrs for 120 hrs; format: organism-based; conditions: in vivo
# Procedure, shortened: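 Uninfected Galleria mellonella larvae (0.2–0.4 g, ten per group) given 20 mg kg−1 compound, alongside untreated, PBS and PBS + 2% DMSO vehicle controls; held at 37 °C and checked every 12 h for 120 h. Larvae that turned black and gave no response to stimulus counted dead; percentage survival recorded.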
# Staphylococcus aureus [18] = assay: Antibacterial activity against Methicillin-resistant Staphylococcus aureus infected in Galleria mellonella assessed as larva's survial rate at 2.5 mg/kg measured after 24 to 48 hrs; format: functional; conditions: time 24-48 hrs
# Procedure, shortened: (§2)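 Galleria mellonella larvae (0.2–0.4 g, 10 per group) injected in the last proleg with MRSA at 5 × 10^8 ± 0.2 cells per larva, then given 2.5, 5 or 10 mg kg−1. Controls: untreated, PBS, and PBS + 2% DMSO vehicle. Held at 37 °C and checked every 12 h; larvae that were black and unresponsive counted dead. Bacterial burden by CFU at 0, 24 and 48 h.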
# Staphylococcus aureus [19] = assay: Antibacterial activity against Methicillin-resistant Staphylococcus aureus infected in Galleria mellonella assessed as larva's survival rate at 5 to 10 mg/kg measured after 24 to 48 hrs; format: functional; conditions: dose 5-10 mg/kg, time 24-48 hrs; procedure, shortened: as §2
# Galleria mellonella = assay: Modulation of immune response in MRSA-infected Galleria mellonella systemic infection model assessed as reduction in haemocytes in larva's circulating lymph at 10 mg/kg measured after 24 to 48 hrs by fluorescent microscopic analysis; format: functional, organism-based; conditions: time 24-48 hrs
# Procedure, shortened: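 Galleria mellonella larvae (0.2–0.4 g, ten per group) injected in the last proleg with MRSA, 5 × 10^8 cells per larva, then given 10 mg kg−1 compound; kept at 37 °C. Hemolymph collected on ice at 24 and 48 h post inoculation, diluted in PBS, counted with an automated cell counter and viewed with trypan blue (0.1%) under a fluorescent microscope.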
structure (smiles),measurement,setting,value
Cc1ccc(C(C)C)c(OCc2cn(CCCN3C(=O)C(=O)c4ccccc43)nn2)c1,zone of inhibition at 50 µM,[1],25.5 mm
same,zone of inhibition at 50 µM,Enterococcus faecalis,18.5 mm
same,zone of inhibition at 50 µM,Escherichia coli,20.3 mm
same,zone of inhibition at 50 µM,Enterobacter cloacae,19.2 mm
same,MIC,Staphylococcus aureus [2],1.9 µM
same,MIC,[3],3.9 µM
same,MIC,Staphylococcus aureus [4],1.9 µM
same,MIC,Staphylococcus aureus [5],3.9 µM
same,MBC,Staphylococcus aureus [6],3.9 µM
same,MBC,[7],7.8 µM
same,Activity,Staphylococcus aureus [8],3.48 um3/um2
same,Activity,Staphylococcus aureus [9],1.57 um3/um2
same,Activity,Staphylococcus aureus [10],19.12%
same,Activity,Staphylococcus aureus [11],5.11%
same,Activity,Staphylococcus aureus [12],1.83%
same,Activity,Staphylococcus aureus [13],Active
same,inhibition,[14],Dose-Dependent Effect
same,inhibition,[15],85%
same,inhibition,[16],86%
same,Activity,[17],Non-Toxic
same,Activity,Staphylococcus aureus [18],80%
same,Activity,Staphylococcus aureus [19],90%
same,Activity,Galleria mellonella,Active

# Reference: ChEMBL document CHEMBL5357047, “The development of thymol-isatin hybrids as broad-spectrum antibacterial agents with potent anti-MRSA activity” (RSC Med Chem, 2024)
